Assay results as given in ChEMBL document CHEMBL2375225, “Structure-activity relationship of 5-chloro-2-methyl-3-(1,2,3,6-tetrahydropyridin-4-yl)-1H-indole analogues as 5-HT(6) receptor agonists” (Eur J Med Chem, 2013).

Legend:
[1] = Displacement of [3H]-GR65630 from 5HT3 receptor in rat/mouse NG108 cells; assay type: cell-based
[2] = Displacement of [3H]-5-HT from calf 5HT1D receptor; set-up: species or system Bos taurus
[3] = target: 5-hydroxytryptamine receptor 1B (Rattus norvegicus, UniProt P28564); assay: Displacement of [125I]-iodocyanopindolol from rat 5HT1B receptor
5-hydroxytryptamine receptor 1B, sequence (P28564 whole entry): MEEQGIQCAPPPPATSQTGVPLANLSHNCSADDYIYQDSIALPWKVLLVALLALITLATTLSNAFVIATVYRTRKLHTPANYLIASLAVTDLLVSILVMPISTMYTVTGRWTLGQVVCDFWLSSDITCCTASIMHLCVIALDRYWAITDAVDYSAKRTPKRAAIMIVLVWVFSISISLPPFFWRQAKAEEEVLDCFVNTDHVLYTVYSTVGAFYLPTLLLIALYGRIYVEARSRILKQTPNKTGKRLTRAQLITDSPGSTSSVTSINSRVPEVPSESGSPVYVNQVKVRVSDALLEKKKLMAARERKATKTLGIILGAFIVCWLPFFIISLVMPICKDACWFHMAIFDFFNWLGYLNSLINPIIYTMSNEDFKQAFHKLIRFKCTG

[4] = target: T1, 5-hydroxytryptamine receptor 6 (Homo sapiens, UniProt P50406); assay: Displacement of [3H]LSD from human 5HT6 receptor expressed in HEK cell membranes after 1 hr by liquid scintillation counting analysis; set-up: species or system HEK293
T1 sequence (P50406 whole entry): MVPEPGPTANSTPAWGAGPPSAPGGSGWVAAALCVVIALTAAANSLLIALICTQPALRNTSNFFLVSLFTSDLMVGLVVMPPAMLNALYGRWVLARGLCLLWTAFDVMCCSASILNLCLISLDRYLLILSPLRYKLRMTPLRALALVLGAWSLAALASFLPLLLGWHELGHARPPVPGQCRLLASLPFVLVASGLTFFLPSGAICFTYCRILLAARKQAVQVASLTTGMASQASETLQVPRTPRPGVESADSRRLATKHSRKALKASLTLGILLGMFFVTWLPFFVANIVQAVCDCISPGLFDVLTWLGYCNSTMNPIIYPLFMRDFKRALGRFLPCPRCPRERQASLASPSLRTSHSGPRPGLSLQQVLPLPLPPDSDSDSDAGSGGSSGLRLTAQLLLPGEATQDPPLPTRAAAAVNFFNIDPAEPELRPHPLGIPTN
Summary of the method: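 Compounds were made up as 1 mM DMSO stocks and diluted in 20 mM HEPES, 0.1% ascorbic acid, pH 7.4. They were incubated 1 h at 37 °C with [3H]LSD (1 nM final) and membranes (23 µg protein) from HEK cells expressing human 5-HT6. Binding was stopped by filtration through GF/B filters presoaked in 0.1% polyethyleneimine, with three buffer washes, then counted by liquid scintillation. Single determination.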

[5] = target: T1, 5-hydroxytryptamine receptor 6; assay: Agonist activity at human 5HT6 receptor expressed in BHK cells assessed as stimulation of cAMP production after 45 minutes; assay type: functional, cell-based
Summary of the method: (§1)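 BHK cells stably transfected with the human 5-HT6 receptor, grown in MEM-α with 10% dialysed heat-inactivated FCS at 37 °C under 5% CO2. Cells were detached with 5 mM EDTA in PBS, seeded at 10,000 cells/well and left to adhere ≥12 h. They were then washed and placed in serum-free MEM-α, exposed to compound for 45 min, washed with PBS, and intracellular cAMP measured by enzyme immunoassay.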

[6] = target: T2, 5-hydroxytryptamine receptor 1A (Rattus norvegicus, UniProt P19327); assay: Displacement of [3H]-8-OH-DPAT from rat 5HT1A receptor
T2 sequence (P19327 whole entry): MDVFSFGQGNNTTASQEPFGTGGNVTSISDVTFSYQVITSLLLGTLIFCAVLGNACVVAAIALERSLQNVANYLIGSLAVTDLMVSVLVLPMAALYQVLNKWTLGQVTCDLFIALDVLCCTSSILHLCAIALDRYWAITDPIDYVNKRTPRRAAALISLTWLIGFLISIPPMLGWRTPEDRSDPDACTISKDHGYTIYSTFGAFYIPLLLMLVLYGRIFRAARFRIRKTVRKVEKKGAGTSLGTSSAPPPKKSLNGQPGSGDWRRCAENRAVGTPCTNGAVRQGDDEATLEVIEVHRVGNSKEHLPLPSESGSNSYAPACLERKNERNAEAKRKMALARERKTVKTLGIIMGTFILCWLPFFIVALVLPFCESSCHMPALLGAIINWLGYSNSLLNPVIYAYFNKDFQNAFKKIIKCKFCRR

[7] = target: 5-hydroxytryptamine receptor 7 (Homo sapiens, UniProt P34969); assay: Displacement of [3H]LSD from human 5HT7 receptor
5-hydroxytryptamine receptor 7, sequence (P34969 whole entry): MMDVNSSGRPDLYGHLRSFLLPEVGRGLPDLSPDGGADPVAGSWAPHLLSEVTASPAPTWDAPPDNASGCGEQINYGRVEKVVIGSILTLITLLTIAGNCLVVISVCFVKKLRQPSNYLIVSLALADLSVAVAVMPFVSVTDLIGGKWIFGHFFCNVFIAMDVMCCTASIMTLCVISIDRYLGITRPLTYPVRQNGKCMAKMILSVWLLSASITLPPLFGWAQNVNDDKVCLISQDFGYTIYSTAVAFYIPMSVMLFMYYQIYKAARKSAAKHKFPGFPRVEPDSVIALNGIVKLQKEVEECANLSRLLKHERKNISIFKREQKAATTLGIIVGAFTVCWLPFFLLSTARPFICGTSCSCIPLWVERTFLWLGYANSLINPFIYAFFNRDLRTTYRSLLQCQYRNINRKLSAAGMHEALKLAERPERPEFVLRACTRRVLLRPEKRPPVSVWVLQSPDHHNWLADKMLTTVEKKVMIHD

[8] = target: Sodium-dependent serotonin transporter (Rattus norvegicus, UniProt P31652); assay: Displacement of [3H]-5-HT from rat SERT
Sodium-dependent serotonin transporter, sequence (P31652 whole entry): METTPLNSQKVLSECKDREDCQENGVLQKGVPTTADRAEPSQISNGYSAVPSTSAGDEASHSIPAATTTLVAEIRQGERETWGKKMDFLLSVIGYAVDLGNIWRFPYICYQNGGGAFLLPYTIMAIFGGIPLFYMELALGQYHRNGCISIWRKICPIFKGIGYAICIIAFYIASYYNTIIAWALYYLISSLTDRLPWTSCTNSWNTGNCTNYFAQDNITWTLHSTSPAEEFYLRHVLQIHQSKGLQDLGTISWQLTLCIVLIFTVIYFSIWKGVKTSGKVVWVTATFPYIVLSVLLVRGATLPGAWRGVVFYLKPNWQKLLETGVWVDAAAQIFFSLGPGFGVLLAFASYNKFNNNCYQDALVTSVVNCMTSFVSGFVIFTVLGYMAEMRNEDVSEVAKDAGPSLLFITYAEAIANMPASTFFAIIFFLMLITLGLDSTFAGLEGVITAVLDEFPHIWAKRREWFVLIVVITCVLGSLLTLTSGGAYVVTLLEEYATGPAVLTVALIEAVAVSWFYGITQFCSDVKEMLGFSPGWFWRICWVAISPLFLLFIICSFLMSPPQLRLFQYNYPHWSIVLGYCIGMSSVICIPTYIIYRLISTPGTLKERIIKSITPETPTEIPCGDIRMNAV

[9] = target: T3, 5-hydroxytryptamine receptor 2C (Homo sapiens, UniProt P28335); assay: Displacement of [3H]-mesulergine from human 5HT2C receptor
T3 sequence (P28335 whole entry): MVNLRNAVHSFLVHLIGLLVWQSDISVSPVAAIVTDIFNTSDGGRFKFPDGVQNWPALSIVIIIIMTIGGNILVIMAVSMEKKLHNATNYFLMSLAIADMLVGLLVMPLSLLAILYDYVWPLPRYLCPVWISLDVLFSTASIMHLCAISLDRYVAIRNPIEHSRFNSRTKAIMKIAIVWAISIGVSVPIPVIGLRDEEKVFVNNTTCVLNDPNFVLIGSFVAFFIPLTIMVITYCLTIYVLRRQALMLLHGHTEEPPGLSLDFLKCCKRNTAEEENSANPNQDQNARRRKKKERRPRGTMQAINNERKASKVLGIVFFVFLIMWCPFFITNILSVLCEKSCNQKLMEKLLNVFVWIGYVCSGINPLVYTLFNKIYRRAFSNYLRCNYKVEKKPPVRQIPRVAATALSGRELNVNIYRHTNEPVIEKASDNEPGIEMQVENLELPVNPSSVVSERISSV

[10] = target: 5-hydroxytryptamine receptor 2A (Homo sapiens, UniProt P28223); assay: Displacement of [3H]-ketanserin from human 5HT2A receptor
5-hydroxytryptamine receptor 2A, sequence (P28223 whole entry): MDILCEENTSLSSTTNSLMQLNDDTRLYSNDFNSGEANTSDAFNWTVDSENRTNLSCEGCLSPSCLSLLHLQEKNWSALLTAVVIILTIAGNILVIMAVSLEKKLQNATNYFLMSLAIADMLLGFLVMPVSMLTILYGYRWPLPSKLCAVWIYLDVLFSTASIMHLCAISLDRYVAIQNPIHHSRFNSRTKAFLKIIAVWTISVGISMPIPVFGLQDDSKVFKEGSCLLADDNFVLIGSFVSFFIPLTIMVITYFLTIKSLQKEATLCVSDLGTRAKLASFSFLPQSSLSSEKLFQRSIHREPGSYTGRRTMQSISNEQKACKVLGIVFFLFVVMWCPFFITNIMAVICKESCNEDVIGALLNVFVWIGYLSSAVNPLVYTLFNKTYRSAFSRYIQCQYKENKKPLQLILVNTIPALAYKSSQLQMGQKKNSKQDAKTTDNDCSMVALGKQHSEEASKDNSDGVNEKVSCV

[11] = target: T1, 5-hydroxytryptamine receptor 6; assay: Agonist activity at human 5HT6 receptor expressed in BHK cells assessed as stimulation of cAMP production after 45 minutes relative to control; assay type: functional, cell-based; summary of the method: as §1
[12] = target: T1, 5-hydroxytryptamine receptor 6; assay: Displacement of [3H]LSD from human 5HT6 receptor expressed in CHO cell membranes after 1 hr by liquid scintillation counting analysis
[13] = target: T1, 5-hydroxytryptamine receptor 6; assay: Antagonist activity at human 5HT6 receptor expressed in human HeLa cells assessed as inhibition of 5HT-induced cAMP accumulation relative to control; assay type: functional, cell-based; set-up: scale not given: the % may be the effect or the level left
[14] = target: T1, 5-hydroxytryptamine receptor 6; assay: Partial agonist activity at human 5HT6 receptor expressed in BHK cells assessed as stimulation of cAMP production after 45 minutes; assay type: functional, cell-based; summary of the method: as §1
[15] = target: T1, 5-hydroxytryptamine receptor 6; assay: Partial agonist activity at human 5HT6 receptor expressed in BHK cells assessed as stimulation of cAMP production after 45 minutes relative to control; assay type: functional, cell-based; summary of the method: as §1
[16] = target: 5-hydroxytryptamine receptor 4 (Cavia porcellus, UniProt O70528); assay: Displacement of [3H]-GR113808 from guinea pig 5HT4 receptor
5-hydroxytryptamine receptor 4, sequence (O70528 whole entry): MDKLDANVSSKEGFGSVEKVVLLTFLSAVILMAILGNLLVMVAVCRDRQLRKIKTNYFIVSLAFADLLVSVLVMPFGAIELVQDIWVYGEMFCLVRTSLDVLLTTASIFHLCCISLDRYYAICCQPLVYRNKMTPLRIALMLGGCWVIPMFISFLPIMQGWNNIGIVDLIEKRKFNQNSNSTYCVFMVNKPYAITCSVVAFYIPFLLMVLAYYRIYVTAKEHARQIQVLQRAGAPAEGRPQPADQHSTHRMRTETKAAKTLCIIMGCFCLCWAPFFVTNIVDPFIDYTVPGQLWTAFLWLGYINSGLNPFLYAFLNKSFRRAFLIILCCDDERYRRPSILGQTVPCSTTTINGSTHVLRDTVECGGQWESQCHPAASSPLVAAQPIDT

SMILES	IC50 [2] [nM]	IC50 [3] [nM]	IC50 [4] [nM]	IC50 [6] [nM]	IC50 [7] [nM]	IC50 [8] [nM]	IC50 [9] [nM]	IC50 [10] [nM]	EC50 [14] [nM]	Activity [15] [%]	further results
COc1ccc2[nH]cc(C3=CCNCC3)c2c1 [RU-24969]	20	6									IC50 [1]: > 1000 nM
CCn1c(C)c(C2=CCNCC2)c2cc(Cl)ccc21			100								
Cc1[nH]c2ccc(Br)cc2c1C1=CCNCC1	130	75	10	660	480	4800	420	400			EC50 [5]: 2.7 nM; Activity [11]: 100%
Cc1c(C2=CCNCC2)c2cc(Cl)ccc2n1S(=O)(=O)c1ccccc1											IC50 [12]: 2 nM; Activity [13]: 0%
Cc1[nH]c2ccc(Oc3ccccc3[N+](=O)[O-])cc2c1C1=CCNCC1			9								
CCCn1c(C)c(C2=CCNCC2)c2cc(Cl)ccc21			80								
Cc1[nH]c2ccc(-c3ccsc3)cc2c1C1=CCNCC1	33	12	700	> 1000	690	> 1000	> 1000	> 1000			
Cc1c(C2=CCNCC2)c2cc(Cl)ccc2n1C			40								
Cc1[nH]c2ccc(-c3ccccc3)cc2c1C1=CCNCC1	390	140	1000	> 1000	3700	> 1000	> 1000	> 1000			
Cc1[nH]c2ccc(OC(C)C)cc2c1C1=CCNCC1			100								
Cc1[nH]c2ccc(OS(=O)(=O)C(F)(F)F)cc2c1C1=CCNCC1	35	29	50	> 1000	1800	> 1000	990	> 1000	32	65	
Cc1[nH]c2ccc(F)cc2c1C1=CCNCC1	160	200	30	> 1000	3100	1900	700	950			EC50 [5]: 5.3 nM; Activity [11]: 100%
N#Cc1ccc2[nH]cc(C3=CCNCC3)c2c1			20						130	44	
CSc1ccc2[nH]c(C)c(C3=CCNCC3)c2c1			20						6.6	58	
C1=C(c2c(-c3ccccc3)[nH]c3ccccc23)CCNC1	> 1000	> 1000		> 1000			100	50			IC50 [1]: 270 nM
Cc1[nH]c2ccc([N+](=O)[O-])cc2c1C1=CCNCC1	310	570	10	890	> 1000	> 1000	> 1000	1000	32	28	
Cc1[nH]c2ccc(NS(=O)(=O)c3ccccc3)cc2c1C1=CCNCC1									21	60	IC50 [12]: 29 nM
Cc1[nH]c2ccccc2c1C1=CCNCC1	1200	890	200	5700	> 1000	> 1000	2900	1500	1100	78	IC50 [1]: 2300 nM; IC50 [16]: 1000 nM
